Measurements taken from ChEMBL document CHEMBL4265981, “Design, synthesis, and biological evaluation of novel pan agonists of FFA1, PPARγ and PPARδ” (Eur J Med Chem, 2018).

Legend:
[1] = molecular target: T1, Peroxisome proliferator-activated receptor gamma (Homo sapiens, UniProt P37231); test: Agonist activity at human GAL4 fused PPARgamma-LBD expressed in HEK293 cells after 18 hrs by luciferase reporter gene assay; assay type: cell-based
T1 sequence (P37231 whole entry): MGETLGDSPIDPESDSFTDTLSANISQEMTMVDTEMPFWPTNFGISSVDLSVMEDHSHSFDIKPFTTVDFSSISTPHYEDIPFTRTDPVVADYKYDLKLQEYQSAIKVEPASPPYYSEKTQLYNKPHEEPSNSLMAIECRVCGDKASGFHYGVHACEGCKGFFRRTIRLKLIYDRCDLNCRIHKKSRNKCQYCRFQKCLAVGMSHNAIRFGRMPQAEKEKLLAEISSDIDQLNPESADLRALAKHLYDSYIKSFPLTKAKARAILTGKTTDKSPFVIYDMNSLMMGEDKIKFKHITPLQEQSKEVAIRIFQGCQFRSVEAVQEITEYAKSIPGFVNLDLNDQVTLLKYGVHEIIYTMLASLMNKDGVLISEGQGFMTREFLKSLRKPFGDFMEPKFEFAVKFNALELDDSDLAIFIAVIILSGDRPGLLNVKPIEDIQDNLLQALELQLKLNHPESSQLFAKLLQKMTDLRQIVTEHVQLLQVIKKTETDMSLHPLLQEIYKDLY
In short: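 HEK293 cells plated 1 day ahead in antibiotic-free DMEM, transiently transfected with pBIND-PPARγ plus pG5Luc reporter (25 ng/well each). After 24 h, compounds added at various concentrations for 18 h. Dual firefly/renilla luciferase read-out, firefly normalized to renilla. % activation scaled between no-compound control and reference agonist; EC50 is the mean of three determinations.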

[2] = molecular target: T2, Peroxisome proliferator-activated receptor delta (Homo sapiens, UniProt Q03181); test: Agonist activity at human GAL4 fused PPARdelta-LBD expressed in HEK293 cells after 18 hrs by luciferase reporter gene assay; assay type: cell-based
T2 sequence (Q03181 whole entry): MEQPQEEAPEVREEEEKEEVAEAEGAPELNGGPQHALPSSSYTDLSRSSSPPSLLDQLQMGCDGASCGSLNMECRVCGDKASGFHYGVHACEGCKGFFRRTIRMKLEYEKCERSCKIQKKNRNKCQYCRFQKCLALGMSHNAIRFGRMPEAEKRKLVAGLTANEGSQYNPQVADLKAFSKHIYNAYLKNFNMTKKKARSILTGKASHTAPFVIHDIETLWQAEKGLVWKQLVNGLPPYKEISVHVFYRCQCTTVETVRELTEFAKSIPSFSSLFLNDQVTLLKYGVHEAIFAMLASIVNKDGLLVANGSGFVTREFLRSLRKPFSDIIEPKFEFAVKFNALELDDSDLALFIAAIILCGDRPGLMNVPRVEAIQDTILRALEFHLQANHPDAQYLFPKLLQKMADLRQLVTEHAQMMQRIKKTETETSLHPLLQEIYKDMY

[3] = molecular target: T3, Peroxisome proliferator-activated receptor alpha (Homo sapiens, UniProt Q07869); test: Agonist activity at human GAL4 fused PPARalpha-LBD expressed in human HepG2 cells after 18 hrs by luciferase reporter gene assay; assay type: cell-based
T3 sequence (Q07869 whole entry): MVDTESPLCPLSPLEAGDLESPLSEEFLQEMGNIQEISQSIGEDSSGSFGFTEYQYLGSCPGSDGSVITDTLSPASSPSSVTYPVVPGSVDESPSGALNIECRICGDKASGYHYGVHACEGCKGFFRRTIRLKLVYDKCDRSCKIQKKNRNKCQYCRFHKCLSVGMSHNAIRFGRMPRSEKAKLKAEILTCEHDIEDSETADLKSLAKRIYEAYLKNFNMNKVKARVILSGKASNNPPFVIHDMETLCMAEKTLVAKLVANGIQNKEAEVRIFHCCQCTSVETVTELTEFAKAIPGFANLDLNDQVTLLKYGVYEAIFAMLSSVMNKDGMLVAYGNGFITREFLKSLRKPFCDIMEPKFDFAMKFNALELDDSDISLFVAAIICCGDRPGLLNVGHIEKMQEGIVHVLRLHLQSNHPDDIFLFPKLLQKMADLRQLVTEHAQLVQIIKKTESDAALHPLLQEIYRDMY
In short: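 HepG2 cells plated 1 day ahead in antibiotic-free MEM, then run by the same GAL4 protocol: pBIND-PPAR construct plus pG5Luc reporter transfection, 18 h compound exposure at various concentrations. Firefly/renilla luciferase ratio scaled between no-compound and reference-agonist controls. EC50 is the mean of three determinations.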

[4] = molecular target: T4, Free fatty acid receptor 1 (Homo sapiens, UniProt O14842); test: Agonist activity at human FFA1 expressed in CHO cells assessed as increase in intracellular Ca2+ flux after 1 hr by Fluo4-AM dye based FLIPR assay; assay type: functional, cell-based
In short: (§1)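 CHO cells stably expressing human FFA1, seeded 16 h at 37 °C, washed with HBSS, then loaded 1 h at 37 °C with Fluo 4-AM (2.5 μg/mL), 2.5 mmol/L probenecid and 0.1% fatty acid-free BSA. Intracellular Ca2+ flux read by FLIPR after compound addition at various concentrations.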

Mus musculus [5] = test: Hypoglycemic activity in ob/ob mouse assessed as decrease in blood glucose AUC (0 to 120 mins) at 100 mg/kg, po bid administered via gavage for 5 days starting at 30 mins prior to glucose load by OGTT relative to control; assay type: functional; set-up: scale not given: the % may be the effect or the level left
In short: (§2)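 Male ob/ob mice, six weeks old, acclimatized 1 week. Dosed by gavage twice daily for 5 days with 100 or 40 mg/kg, or with 0.5% methylcellulose vehicle. OGTT on days 0 and 5: overnight fast, dose, then oral glucose 3 g/kg 30 min later. Tail-tip blood glucose by strip at −30, 0, 15, 30, 60 and 120 min. n = 6/group, mean ± SD, Student's t test.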

Mus musculus [6] = test: Hypoglycemic activity in ICR mouse assessed as decrease in blood glucose AUC (0 to 120 mins) at 10 mg/kg, po administered 30 mins prior to glucose load by OGTT relative to control; assay type: functional; set-up: scale not given: the % may be the effect or the level left
In short: (§3)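 Male ICR mice (18–22 g), acclimatized 1 week. Single oral dose (10, 30, 100 or 20 mg/kg) in 0.5% carboxymethylcellulose/methylcellulose vehicle, given 30 min before an oral glucose load of 3 g/kg. Blood glucose measured by test strip at −30, 0, 15, 30, 60 and 120 min. AUC0–120 min compared with vehicle.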

Mus musculus [7] = test: Hypoglycemic activity in ICR mouse assessed as decrease in blood glucose AUC (0 to 120 mins) at 30 mg/kg, po administered 30 mins prior to glucose load by OGTT relative to control; assay type: functional; set-up: scale not given: the % may be the effect or the level left; in short: as §3
Mus musculus [8] = test: Hypoglycemic activity in ICR mouse assessed as decrease in blood glucose AUC (0 to 120 mins) at 100 mg/kg, po administered 30 mins prior to glucose load by OGTT relative to control; assay type: functional; set-up: scale not given: the % may be the effect or the level left; in short: as §3
Mus musculus [9] = test: Hypoglycemic activity in ob/ob mouse assessed as decrease in blood glucose AUC (0 to 120 mins) at 100 mg/kg, po bid administered via gavage 30 mins prior to glucose load by OGTT relative to control; assay type: functional; set-up: scale not given: the % may be the effect or the level left; in short: as §2
Mus musculus [10] = test: Hypoglycemic activity in ICR mouse assessed as decrease in plasma glucose level administered orally 30 mins prior to glucose load and measured after 120 mins by OGTT; assay type: functional, organism-based; in short: as §3
[11] = molecular target: T4, Free fatty acid receptor 1; test: Agonist activity at FFA1 (unknown origin); assay type: functional; in short: as §1
Mus musculus [12] = test: Hypoglycemic activity in ICR mouse assessed as decrease in blood glucose AUC (0 to 120 mins) at 20 mg/kg, po administered 30 mins prior to glucose load by OGTT relative to control; assay type: functional; set-up: scale not given: the % may be the effect or the level left; in short: as §3
Mus musculus [13] = test: Hypoglycemic activity in ob/ob mouse assessed as decrease in blood glucose AUC (0 to 120 mins) at 40 mg/kg, po bid administered via gavage 30 mins prior to glucose load by OGTT relative to control; assay type: functional; set-up: scale not given: the % may be the effect or the level left; in short: as §2
Mus musculus [14] = test: Hypoglycemic activity in ob/ob mouse assessed as decrease in blood glucose AUC (0 to 120 mins) at 40 mg/kg, po bid administered via gavage for 5 days starting at 30 mins prior to glucose load by OGTT relative to control; assay type: functional; set-up: scale not given: the % may be the effect or the level left; in short: as §2

T4 sequence (O14842 whole entry): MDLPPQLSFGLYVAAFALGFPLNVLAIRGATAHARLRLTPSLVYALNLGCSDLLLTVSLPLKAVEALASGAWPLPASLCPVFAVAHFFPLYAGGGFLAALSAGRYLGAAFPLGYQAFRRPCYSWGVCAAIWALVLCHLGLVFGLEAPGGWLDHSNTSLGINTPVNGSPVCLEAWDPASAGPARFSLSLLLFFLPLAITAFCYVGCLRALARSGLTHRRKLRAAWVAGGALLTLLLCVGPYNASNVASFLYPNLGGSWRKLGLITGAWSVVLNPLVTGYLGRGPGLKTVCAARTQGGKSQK

O=C(O)CC1COc2cc(OCCCOc3ccccc3)ccc21 (stereo unspecified)
EC50 [1]: 5.26 µM | EC50 [2]: 3.26 µM | EC50 [3]: > 10 µM | EC50 [4]: > 10 µM

CC(C)(C)c1cccc(OCCCOc2ccc3c(c2)OCC3CC(=O)O)c1 (stereo unspecified)
EC50 [1]: 1.75 µM | EC50 [2]: 4.84 µM | EC50 [3]: > 10 µM | EC50 [4]: 3.02 µM

O=C(O)CC1COc2cc(OCCOc3ccccc3)ccc21 (stereo unspecified)
EC50 [1]: 7.75 µM | EC50 [2]: 7.93 µM | EC50 [3]: > 10 µM | EC50 [4]: > 10 µM

O=C(O)CC1COc2cc(OCCCOc3cccc(Br)c3)ccc21 (stereo unspecified)
EC50 [1]: 1.67 µM | EC50 [2]: 2.37 µM | EC50 [3]: > 10 µM | EC50 [4]: 3.45 µM

Cc1ccccc1OCCCOc1ccc2c(c1)OCC2CC(=O)O (stereo unspecified)
EC50 [1]: 2.02 µM | EC50 [2]: 1.93 µM | EC50 [3]: > 10 µM | EC50 [4]: > 10 µM

O=C(O)CC1COc2cc(OCCCOc3ccc(-c4ccccc4)cc3)ccc21 (stereo unspecified)
EC50 [1]: 2.97 µM | EC50 [2]: 1.98 µM | EC50 [3]: 7.31 µM | EC50 [4]: 4.26 µM

CC(C)(C)c1cccc(OCCOc2ccc3c(c2)OCC3CC(=O)O)c1 (stereo unspecified)
EC50 [1]: 2.03 µM | EC50 [2]: 9.57 µM | EC50 [3]: > 10 µM | EC50 [4]: 3.85 µM

Cc1cc(OCCCOc2ccc(-c3ccccc3)cc2)ccc1OCC(=O)O
EC50 [1]: 4.56 µM | EC50 [2]: 1.52 µM | EC50 [3]: 5.26 µM | EC50 [4]: > 10 µM

O=C(O)C[C@@H]1COc2cc(OCCCOc3cccc(Cl)c3)ccc21
Activity (Mus musculus [5]): 17.3% | Activity (Mus musculus [6]): 1.1% | EC50 [1]: 1.43 µM | Activity (Mus musculus [7]): 8.1% | Activity (Mus musculus [8]): 18.6% | EC50 [2]: 1.75 µM | Activity (Mus musculus [9]): 7.6% | EC50 [3]: > 10 µM | EC50 [4]: 2.38 µM | Activity (Mus musculus [10]): Dose-dependent effect

O=C(O)CS(=O)(=O)c1ccc(OCCCOc2cccc(Cl)c2)cc1
EC50 [1]: > 10 µM | EC50 [2]: > 10 µM | EC50 [3]: > 10 µM | EC50 [4]: > 10 µM

[2H]C([2H])(Cc1ccc(OCCCOc2cccc(Cl)c2)cc1)C(=O)O
EC50 [1]: 1.92 µM | EC50 [2]: 4.56 µM | EC50 [3]: > 10 µM | EC50 [4]: 3.28 µM

Cc1cccc(OCCCOc2ccc3c(c2)OCC3CC(=O)O)c1 (stereo unspecified)
EC50 [1]: 1.75 µM | EC50 [2]: 2.42 µM | EC50 [3]: > 10 µM | EC50 [4]: 3.59 µM

CC#C[C@@H](CC(=O)O)c1ccc(OCCCOc2cccc(Cl)c2)cc1
EC50 [11]: 0.01 µM

O=C(O)CC1COc2cc(OCCCOc3cccc(Cl)c3)ccc21 (stereo unspecified)
EC50 [1]: 1.69 µM | EC50 [2]: 2.16 µM | EC50 [3]: > 10 µM | EC50 [4]: 3.07 µM

O=C(O)CC1COc2cc(OCCCOc3ccccc3F)ccc21 (stereo unspecified)
EC50 [1]: 2.67 µM | EC50 [2]: 2.09 µM | EC50 [3]: > 10 µM | EC50 [4]: > 10 µM

O=C(O)COc1ccc(OCCCOc2cccc(Cl)c2)cc1F
EC50 [1]: 3.17 µM | EC50 [2]: 3.35 µM | EC50 [3]: > 10 µM | EC50 [4]: 8.45 µM

Cc1ccc(OCCCOc2ccc3c(c2)OCC3CC(=O)O)cc1 (stereo unspecified)
EC50 [1]: 1.81 µM | EC50 [2]: 1.95 µM | EC50 [3]: > 10 µM | EC50 [4]: 7.62 µM

Cc1cc(OCCCOc2cccc(Cl)c2)ccc1OCC(=O)O
EC50 [1]: 1.54 µM | EC50 [2]: 1.73 µM | EC50 [3]: > 10 µM | EC50 [4]: > 10 µM

Cc1cc(OCCCS(C)(=O)=O)cc(C)c1-c1cccc(COc2ccc3c(c2)OC[C@H]3CC(=O)O)c1
Activity (Mus musculus [12]): -26.9% | Activity (Mus musculus [13]): 13.1% | Activity (Mus musculus [14]): 20.2%

O=C(O)CC1COc2cc(OCCCOc3cccc(-c4ccccc4)c3)ccc21 (stereo unspecified)
EC50 [1]: 1.85 µM | EC50 [2]: 5.49 µM | EC50 [3]: > 10 µM | EC50 [4]: 2.76 µM

O=C(O)C[C@@H]1CCc2cc(OCCCOc3ccccc3)ccc21
EC50 [1]: > 10 µM | EC50 [2]: 0.17 µM | EC50 [3]: > 10 µM | EC50 [4]: > 10 µM
